Measurements as given in ChEMBL document CHEMBL3352416, “Discovery of carbohybrid-based 2-aminopyrimidine analogues as a new class of rapid-acting antimalarial agents using image-based cytological profiling assay” (J Med Chem, 2014).
Activity calls are given as the source filed them. No cut-off for these calls is given here.

How the values were obtained:
Plasmodium falciparum [1] = assay: Antimalarial activity against tightly synchronized Plasmodium falciparum W2 assessed as parasite stage accumulation index at late ring stages at 10 uM treated at 6 hrs post-invasion for continuous duration of 36 hrs by automated image mining based cytological profiling assay; assay type: functional
Plasmodium falciparum [2] = assay: Antimalarial activity against Plasmodium falciparum W2 assessed as increase in schizonts parasite stage accumulation index at 10 uM treated at 42 hrs post-invasion for 24 hrs by automated image mining based cytological profiling assay; assay type: functional, organism-based
In short: (§1)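 Tightly synchronized cultures exposed from the 42 hpi mid-schizont point for 24 h to 10 µM final. Host cells stained with wheat germ agglutinin-AlexaFluor 488, parasite nuclei with DAPI and live-parasite mitochondria with Mitotracker Red CMXRos. Infected and viable parasitaemia and stage proportions quantified by automated image mining. Stage accumulation indices and parasitaemia reduction index derived.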

Plasmodium falciparum [3] = assay: Antimalarial activity against Plasmodium falciparum HB3 assessed as reduction in parasite stage accumulation index at 10 uM treated at 42 hrs post-invasion for 24 hrs by automated image mining based cytological profiling assay; assay type: functional; in short: as §1
Plasmodium falciparum [4] = assay: Antimalarial activity against tightly synchronized Plasmodium falciparum HB3 assessed as parasite stage accumulation index at trophozoites stages at 10 uM treated at 6 hrs post-invasion for continuous duration of 36 hrs by automated image mining based cytological profiling assay; assay type: functional
In short: (§2)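 Tightly synchronized cultures exposed to 10 µM final from 6 hpi (early ring), 18 hpi (late ring) or 30 hpi (mid-trophozoite) for a continuous 36 h. Erythrocytes stained with WGA-AlexaFluor 488, parasite nuclei with DAPI, functional mitochondria with Mitotracker Red CMXRos. Stages (early rings, late rings, trophozoites, schizonts) classified by nuclear spot number and size. Viable parasitaemia and stage accumulation index obtained by automated image analysis.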

Plasmodium falciparum [5] = assay: Antimalarial activity against tightly synchronized Plasmodium falciparum W2 assessed as parasite stage accumulation index at schizonts stages at 10 uM treated at 18 hrs post-invasion for continuous duration of 36 hrs by automated image mining based cytological profiling assay; assay type: functional
Plasmodium falciparum [6] = assay: Antimalarial activity against tightly synchronized Plasmodium falciparum W2 assessed as parasite stage accumulation index at schizonts stages at 10 uM treated at 30 hrs post-invasion for continuous duration of 36 hrs by automated image mining based cytological profiling assay; assay type: functional
Plasmodium falciparum [7] = assay: Antimalarial activity against Plasmodium falciparum HB3 assessed as increase in schizonts parasite stage accumulation index at 10 uM treated at 42 hrs post-invasion for 24 hrs by automated image mining based cytological profiling assay; assay type: functional; in short: as §1
Plasmodium falciparum [8] = assay: Antimalarial activity against tightly synchronized Plasmodium falciparum K1 assessed as parasite stage accumulation index at early ring stages at 10 uM treated at 6 hrs post-invasion for continuous duration of 36 hrs by automated image mining based cytological profiling assay; assay type: functional; in short: as §2
Plasmodium falciparum [9] = assay: Antimalarial activity against tightly synchronized Plasmodium falciparum W2 assessed as parasite stage accumulation index at schizonts stages at 10 uM treated at 6 hrs post-invasion for continuous duration of 36 hrs by automated image mining based cytological profiling assay; assay type: functional; in short: as §2
Plasmodium falciparum [10] = assay: Antimalarial activity against tightly synchronized Plasmodium falciparum HB3 assessed as parasite stage accumulation index at trophozoites stages at 10 uM treated at 18 hrs post-invasion for continuous duration of 36 hrs by automated image mining based cytological profiling assay; assay type: functional; in short: as §2
Plasmodium falciparum [11] = assay: Antimalarial activity against tightly synchronized Plasmodium falciparum K1 assessed as parasite stage accumulation index at late ring stages at 10 uM treated at 6 hrs post-invasion for continuous duration of 36 hrs by automated image mining based cytological profiling assay; assay type: functional
Plasmodium falciparum [12] = assay: Antimalarial activity against tightly synchronized Plasmodium falciparum HB3 assessed as parasite stage accumulation index at trophozoites stages at 10 uM treated at 30 hrs post-invasion for continuous duration of 36 hrs by automated image mining based cytological profiling assay; assay type: functional
Plasmodium falciparum [13] = assay: Antimalarial activity against tightly synchronized Plasmodium falciparum HB3 assessed as parasite stage accumulation index at schizonts stages at 10 uM treated at 30 hrs post-invasion for continuous duration of 36 hrs by automated image mining based cytological profiling assay; assay type: functional
Plasmodium falciparum [14] = assay: Antimalarial activity against tightly synchronized Plasmodium falciparum HB3 assessed as parasite stage accumulation index at schizonts stages at 10 uM treated at 18 hrs post-invasion for continuous duration of 36 hrs by automated image mining based cytological profiling assay; assay type: functional; in short: as §2
Plasmodium falciparum [15] = assay: Antimalarial activity against tightly synchronized Plasmodium falciparum HB3 assessed as parasite stage accumulation index at early ring stages at 10 uM treated at 6 hrs post-invasion for continuous duration of 36 hrs by automated image mining based cytological profiling assay; assay type: functional
Plasmodium falciparum [16] = assay: Antimalarial activity against tightly synchronized Plasmodium falciparum HB3 assessed as parasite stage accumulation index at schizonts stages at 10 uM treated at 6 hrs post-invasion for continuous duration of 36 hrs by automated image mining based cytological profiling assay; assay type: functional; in short: as §2
Plasmodium falciparum [17] = assay: Antimalarial activity against Plasmodium falciparum K1 assessed as increase in schizonts parasite stage accumulation index at 10 uM treated at 42 hrs post-invasion for 24 hrs by automated image mining based cytological profiling assay; assay type: functional, organism-based; in short: as §1
Plasmodium falciparum [18] = assay: Antimalarial activity against tightly synchronized Plasmodium falciparum K1 assessed as parasite stage accumulation index at schizonts stages at 10 uM treated at 6 hrs post-invasion for continuous duration of 36 hrs by automated image mining based cytological profiling assay; assay type: functional; in short: as §2
Plasmodium falciparum [19] = assay: Antimalarial activity against Plasmodium falciparum K1 assessed as reduction in parasite stage accumulation index at 10 uM treated at 42 hrs post-invasion for 24 hrs by automated image mining based cytological profiling assay; assay type: functional, organism-based; in short: as §1
Plasmodium falciparum [20] = assay: Antimalarial activity against tightly synchronized Plasmodium falciparum K1 assessed as parasite stage accumulation index at trophozoites stages at 10 uM treated at 18 hrs post-invasion for continuous duration of 36 hrs by automated image mining based cytological profiling assay; assay type: functional; in short: as §2
Plasmodium falciparum [21] = assay: Antimalarial activity against tightly synchronized Plasmodium falciparum W2 assessed as parasite stage accumulation index at trophozoites stages at 10 uM treated at 30 hrs post-invasion for continuous duration of 36 hrs by automated image mining based cytological profiling assay; assay type: functional; in short: as §2
Plasmodium falciparum [22] = assay: Antimalarial activity against Plasmodium falciparum W2 assessed as reduction in parasite stage accumulation index at 10 uM treated at 42 hrs post-invasion for 24 hrs by automated image mining based cytological profiling assay; assay type: functional, organism-based; in short: as §1
Plasmodium falciparum [23] = assay: Antimalarial activity against tightly synchronized Plasmodium falciparum K1 assessed as parasite stage accumulation index at trophozoites stages at 10 uM treated at 30 hrs post-invasion for continuous duration of 36 hrs by automated image mining based cytological profiling assay; assay type: functional; in short: as §2
Plasmodium falciparum [24] = assay: Antimalarial activity against tightly synchronized Plasmodium falciparum W2 assessed as parasite stage accumulation index at late ring stages at 10 uM treated at 18 hrs post-invasion for continuous duration of 36 hrs by automated image mining based cytological profiling assay; assay type: functional; in short: as §2
Plasmodium falciparum [25] = assay: Antimalarial activity against tightly synchronized Plasmodium falciparum W2 assessed as parasite stage accumulation index at trophozoites stages at 10 uM treated at 6 hrs post-invasion for continuous duration of 36 hrs by automated image mining based cytological profiling assay; assay type: functional
Plasmodium falciparum [26] = assay: Antimalarial activity against tightly synchronized Plasmodium falciparum K1 assessed as parasite stage accumulation index at schizonts stages at 10 uM treated at 30 hrs post-invasion for continuous duration of 36 hrs by automated image mining based cytological profiling assay; assay type: functional; in short: as §2
Plasmodium falciparum [27] = assay: Antimalarial activity against tightly synchronized Plasmodium falciparum HB3 assessed as parasite stage accumulation index at late ring stages at 10 uM treated at 18 hrs post-invasion for continuous duration of 36 hrs by automated image mining based cytological profiling assay; assay type: functional; in short: as §2
Plasmodium falciparum [28] = assay: Antimalarial activity against tightly synchronized Plasmodium falciparum K1 assessed as parasite stage accumulation index at schizonts stages at 10 uM treated at 18 hrs post-invasion for continuous duration of 36 hrs by automated image mining based cytological profiling assay; assay type: functional; in short: as §2
Plasmodium falciparum [29] = assay: Antimalarial activity against tightly synchronized Plasmodium falciparum K1 assessed as parasite stage accumulation index at trophozoites stages at 10 uM treated at 6 hrs post-invasion for continuous duration of 36 hrs by automated image mining based cytological profiling assay; assay type: functional
Plasmodium falciparum [30] = assay: Antimalarial activity against tightly synchronized Plasmodium falciparum K1 assessed as parasite stage accumulation index at late ring stages at 10 uM treated at 18 hrs post-invasion for continuous duration of 36 hrs by automated image mining based cytological profiling assay; assay type: functional; in short: as §2
Plasmodium falciparum [31] = assay: Antimalarial activity against tightly synchronized Plasmodium falciparum W2 assessed as parasite stage accumulation index at trophozoites stages at 10 uM treated at 18 hrs post-invasion for continuous duration of 36 hrs by automated image mining based cytological profiling assay; assay type: functional
Plasmodium falciparum [32] = assay: Antimalarial activity against tightly synchronized Plasmodium falciparum W2 assessed as parasite stage accumulation index at early ring stages at 10 uM treated at 6 hrs post-invasion for continuous duration of 36 hrs by automated image mining based cytological profiling assay; assay type: functional; in short: as §2
Plasmodium falciparum [33] = assay: Antimalarial activity against tightly synchronized Plasmodium falciparum HB3 assessed as parasite stage accumulation index at late ring stages at 10 uM treated at 6 hrs post-invasion for continuous duration of 36 hrs by automated image mining based cytological profiling assay; assay type: functional; in short: as §2
Plasmodium falciparum [34] = assay: Antimalarial activity against Plasmodium falciparum W2 assessed as reduction in culture parasitaemia level at 10 uM treated at 42 hrs post-invasion for 24 hrs by automated image mining based cytological profiling assay; assay type: functional, organism-based; in short: as §1
Plasmodium falciparum [35] = assay: Antimalarial activity against Plasmodium falciparum K1 assessed as reduction in culture parasitaemia level at 10 uM treated at 42 hrs post-invasion for 24 hrs by automated image mining based cytological profiling assay; assay type: functional, organism-based; in short: as §1
Plasmodium falciparum [36] = assay: Antimalarial activity against Plasmodium falciparum HB3 assessed as reduction in culture parasitaemia level at 10 uM treated at 42 hrs post-invasion for 24 hrs by automated image mining based cytological profiling assay; assay type: functional; in short: as §1
[37] = Cytotoxicity against human HepG2 cells after 48 hrs by resazurin based assay; assay type: cell-based
In short: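 Cells grown in DMEM with 10% FBS and 1% antibiotic-antimycotic at 37 °C, 5% CO2. Viability read by resazurin reduction. CC50 derived; amphotericin B used as positive cytotoxicity control.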

| SMILES | Activity (Plasmodium falciparum [1]) | inhibition (Plasmodium falciparum [2]) | inhibition (Plasmodium falciparum [3]) | Activity (Plasmodium falciparum [4]) | Activity (Plasmodium falciparum [5]) | Activity (Plasmodium falciparum [6]) | inhibition (Plasmodium falciparum [7]) | Activity (Plasmodium falciparum [8]) | Activity (Plasmodium falciparum [9]) | Activity (Plasmodium falciparum [10]) | Activity (Plasmodium falciparum [11]) | Activity (Plasmodium falciparum [12]) | Activity (Plasmodium falciparum [13]) | Activity (Plasmodium falciparum [14]) | Activity (Plasmodium falciparum [15]) | Activity (Plasmodium falciparum [16]) | inhibition (Plasmodium falciparum [17]) | Activity (Plasmodium falciparum [18]) | inhibition (Plasmodium falciparum [19]) | Activity (Plasmodium falciparum [20]) | other results |
| --- | --- | --- | --- | --- | --- | --- | --- | --- | --- | --- | --- | --- | --- | --- | --- | --- | --- | --- | --- | --- | --- |
| CC(C)C[C@H](NC(=O)[C@H]1O[C@@H]1C(=O)O)C(=O)NCCCCN=C(N)N [E-64] | 0.91 | Active | Active | 1.32 | 2.1 | 3 | Active | 1.69 | 1.2 | 1.33 | 0.67 | 1.06 | 3.85 | 2.05 | 3.15 | 0.45 | Active | 0.55 | Active | 1.45 | Activity (Plasmodium falciparum [21]): 1.44; inhibition (Plasmodium falciparum [22]): Active; Activity (Plasmodium falciparum [23]): 0.5; Activity (Plasmodium falciparum [24]): 0.76; Activity (Plasmodium falciparum [25]): 1.4; Activity (Plasmodium falciparum [26]): 2.07; Activity (Plasmodium falciparum [27]): 0.8; Activity (Plasmodium falciparum [28]): 2.11; Activity (Plasmodium falciparum [29]): 1.25; Activity (Plasmodium falciparum [30]): 0.39; Activity (Plasmodium falciparum [31]): 1.22; Activity (Plasmodium falciparum [32]): 1.78; Activity (Plasmodium falciparum [33]): 1.15 |
| CC(=O)N[C@@H]1[C@@H](O)[C@H](O)[C@@H](CO)O[C@H]1O [N-ACETYLGLUCOSAMINE] | 0.88 | inactive | Active | 0.78 | 1.08 | 1.4 | inactive | 1.33 | 0.54 | 1.06 | 1.32 | 0.87 | 0.7 | 0.51 | 1.4 | 0.29 | inactive | 0.66 | Active | 1.18 | inhibition (Plasmodium falciparum [34]): Active; inhibition (Plasmodium falciparum [35]): Active; inhibition (Plasmodium falciparum [36]): Active; Activity (Plasmodium falciparum [21]): 0.34; inhibition (Plasmodium falciparum [22]): Active; Activity (Plasmodium falciparum [23]): 0.96; Activity (Plasmodium falciparum [24]): 0.83; Activity (Plasmodium falciparum [25]): 0.92; Activity (Plasmodium falciparum [26]): 1.04; Activity (Plasmodium falciparum [27]): 1; Activity (Plasmodium falciparum [28]): 0.64; Activity (Plasmodium falciparum [29]): 0.8; Activity (Plasmodium falciparum [30]): 0.86; Activity (Plasmodium falciparum [31]): 1.12; Activity (Plasmodium falciparum [32]): 1.52; Activity (Plasmodium falciparum [33]): 2.14 |
| C[C@@H]1[C@H](O)[C@@H](C)/C=C/C=C/C=C/C=C/C=C/C=C/C=C/[C@H](O[C@@H]2O[C@H](C)[C@@H](O)[C@H](N)[C@@H]2O)C[C@@H]2O[C@](O)(C[C@@H](O)C[C@@H](O)[C@H](O)CC[C@@H](O)C[C@@H](O)CC(=O)O[C@H]1C)C[C@H](O)[C@H]2C(=O)O [AMPHOTERICIN B] | – | – | – | – | – | – | – | – | – | – | – | – | – | – | – | – | – | – | – | – | CC50 at 48 h [37]: 40 µM |
